Calls of active or inactive are those of the source. The rule behind the calls is not given here.
What was measured:
[1] = tested on: Mus musculus; experiment: Induction of NQO1 mRNA expression in Nrf2-/- mouse kidney at 10 mg/kg measured after 24 hrs; format: functional, organism-based
[2] = tested on: Mus musculus; experiment: Induction of NQO1 mRNA expression in C57BI6 mouse kidney at 10 mg/kg measured after 24 hrs; format: functional, organism-based
[3] = Apparent permeability across apical to basolateral side in human Caco-2 cells at 10 uM incubated for 120 mins by LC-MS/MS analysis
[4] = target: T1, Keap1/Nrf2 (Homo sapiens, UniProt Q14145); experiment: Inhibition of human Keap1/PL-tagged human Nrf2 protein-protein interaction in human PathHunter U2OS Keap1-NRF2 Nuclear Translocation cells assessed as increase in Nrf2 translocation incubated for 3 hrs by luminescence based analysis; format: cell-based
[5] = in vitro; format: ADME, Microsome; settings: mouse, pooled liver microsomes, time < 55 min, read-out: CLH
[6] = Efflux ratio of apparent permeability across basolateral to apical over apical to basolateral side in human Caco-2 cells at 10 uM incubated for 120 mins by LC-MS/MS analysis; settings: caco-2, 2 h
[7] = in vitro; format: ADME, Microsome; settings: rat, pooled liver microsomes, time < 55 min, read-out: CLH
[8] = Cmax in male db/db mouse at 100 mg/kg, po administered via gavage and measured after 30 mins; format: ADME, organism-based; settings: in vivo, 0.5 h
How it was run: (§1)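 Male db/db mice (8–10 weeks), fed, single oral gavage of 100 mg/kg; vehicle 1% hydroxyethyl cellulose, except one compound given in Phosal 50PG/ethanol/PEG400.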

[9] = in vitro; format: ADME, Microsome; settings: human, pooled liver microsomes, time < 55 min, read-out: CLH
[10] = target: Kelch-like ECH-associated protein 1 (Homo sapiens) (UniProt Q14145); experiment: Binding affinity to human Keap1 BTB domain (48 to 213 residues) extracted from Escherichia coli BL21(DE3)-R3-pRARE2 cells assessed as adduct formation at 100 uM by LC-MS analysis
[11] = Genotoxicity in human TK6 cells assessed as clastogenicity at 10 uM measured after 4 to 24 hrs by DNA damage response assay; format: toxicity, cell-based; settings: tk6, 10 µM, time 4-24 hrs
[12] = In vivo activation of Nrf2 in male db/db mouse assessed as increase in NQO1 mRNA expression in kidney at 100 mg/kg, po administered via gavage and measured after 24 hrs relative to control; format: functional
[13] = Genotoxicity in […] assessed as clastogenicity at 10 uM measured after 4 to 24 hrs by DNA damage response assay; format: toxicity, cell-based; settings: time 4-24 hrs
[14] = target: T2, Kelch-like protein 26 (Homo sapiens) (UniProt Q53HC5); experiment: Binding affinity to human KLHL26 BTB domain (34 to 161 residues) extracted from Escherichia coli BL21(DE3)-R3-pRARE2 cells assessed as adduct formation at 100 uM by LC-MS analysis
T2 sequence (whole entry): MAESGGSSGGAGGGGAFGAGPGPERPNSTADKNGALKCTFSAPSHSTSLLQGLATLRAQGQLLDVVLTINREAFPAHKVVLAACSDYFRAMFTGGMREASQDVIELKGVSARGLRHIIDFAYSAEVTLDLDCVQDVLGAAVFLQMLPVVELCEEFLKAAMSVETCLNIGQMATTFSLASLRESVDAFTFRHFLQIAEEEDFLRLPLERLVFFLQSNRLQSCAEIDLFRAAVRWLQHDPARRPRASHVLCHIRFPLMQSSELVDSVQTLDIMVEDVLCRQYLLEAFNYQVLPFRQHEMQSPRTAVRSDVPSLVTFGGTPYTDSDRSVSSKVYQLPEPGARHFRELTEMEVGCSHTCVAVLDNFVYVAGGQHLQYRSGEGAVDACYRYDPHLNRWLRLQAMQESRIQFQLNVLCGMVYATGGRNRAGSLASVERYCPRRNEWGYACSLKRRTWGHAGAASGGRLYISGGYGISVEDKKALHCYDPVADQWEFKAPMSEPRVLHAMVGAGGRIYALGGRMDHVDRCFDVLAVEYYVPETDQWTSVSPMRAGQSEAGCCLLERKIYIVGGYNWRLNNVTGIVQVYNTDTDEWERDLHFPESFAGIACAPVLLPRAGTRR

[15] = target: T1, Keap1/Nrf2; experiment: Inhibition of Keap1/Nrf2 protein-protein interaction in human HepG2 cells transfected with beta-lactamase under the control of ARE incubated for 16 hrs by ARE-reporter based FRET assay; format: cell-based
[16] = In vivo activation of Nrf2 in male db/db mouse assessed as increase in NQO1 mRNA expression in kidney at 100 mg/kg, po administered via gavage and measured after 6 hrs relative to control; format: functional
How it was run: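 Fed male db/db mice (8–10 weeks) dosed 100 mg/kg by oral gavage in 1% HEC. Kidney Nqo1 mRNA measured at 6 h or 24 h and expressed as % change versus vehicle-treated mice.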

[17] = AUC in male db/db mouse at 100 mg/kg, po administered via gavage and measured after 24 hrs; format: ADME, organism-based; settings: in vivo; how it was run: as §1
[18] = target: T3, RNA-binding protein 12B (Homo sapiens) (UniProt Q8IXT5); experiment: Binding affinity to RBM12B at C204 residue in human MDA-MB-231 cells at 1 uM incubated for 3 hrs in presence of IAA by proteome-wide scale isoTOP ABPP method; format: cell-based
T3 sequence (whole entry): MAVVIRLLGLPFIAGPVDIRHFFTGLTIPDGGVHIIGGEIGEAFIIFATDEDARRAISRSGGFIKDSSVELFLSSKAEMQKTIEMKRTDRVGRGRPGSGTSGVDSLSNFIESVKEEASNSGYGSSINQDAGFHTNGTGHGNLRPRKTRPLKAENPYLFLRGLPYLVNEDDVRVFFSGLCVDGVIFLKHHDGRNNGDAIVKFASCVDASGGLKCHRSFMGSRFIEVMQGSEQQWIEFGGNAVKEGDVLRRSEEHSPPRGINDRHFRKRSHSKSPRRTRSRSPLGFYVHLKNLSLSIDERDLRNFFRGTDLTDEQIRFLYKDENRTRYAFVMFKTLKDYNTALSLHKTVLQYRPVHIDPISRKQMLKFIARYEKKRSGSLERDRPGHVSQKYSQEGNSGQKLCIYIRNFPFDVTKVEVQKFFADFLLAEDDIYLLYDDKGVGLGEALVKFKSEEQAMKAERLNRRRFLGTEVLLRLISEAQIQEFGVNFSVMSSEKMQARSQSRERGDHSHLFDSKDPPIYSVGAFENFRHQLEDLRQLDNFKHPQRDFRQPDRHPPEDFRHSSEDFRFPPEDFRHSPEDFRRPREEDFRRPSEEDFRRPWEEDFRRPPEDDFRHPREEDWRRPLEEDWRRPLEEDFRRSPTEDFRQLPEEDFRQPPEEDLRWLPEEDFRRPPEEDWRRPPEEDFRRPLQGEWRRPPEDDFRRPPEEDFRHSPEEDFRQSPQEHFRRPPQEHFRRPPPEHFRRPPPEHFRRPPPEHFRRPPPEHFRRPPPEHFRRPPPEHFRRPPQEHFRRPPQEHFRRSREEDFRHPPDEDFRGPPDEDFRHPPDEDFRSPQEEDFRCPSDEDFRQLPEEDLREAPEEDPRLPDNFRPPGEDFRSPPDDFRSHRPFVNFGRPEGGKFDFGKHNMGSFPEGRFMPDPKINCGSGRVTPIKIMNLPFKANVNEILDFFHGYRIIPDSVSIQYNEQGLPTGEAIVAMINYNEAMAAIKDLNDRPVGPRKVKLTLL
How it was run: (§2)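 Live MDA-MB-231 cells treated 3 h with compound at 1 μM, or with DMSO vehicle. 100 μM iodoacetamide-alkyne then added as a clickable cysteine-reactive probe. Cysteine competition read by isoTOP ABPP; competed peptides called at ratio R > 4.5.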

[19] = target: T4, Perilipin-3 (Homo sapiens) (UniProt O60664); experiment: Binding affinity to PLIN3 at C60 residue in human MDA-MB-231 cells at 1 uM incubated for 3 hrs in presence of IAA by proteome-wide scale isoTOP ABPP method; format: cell-based; how it was run: as §2
T4 sequence (whole entry): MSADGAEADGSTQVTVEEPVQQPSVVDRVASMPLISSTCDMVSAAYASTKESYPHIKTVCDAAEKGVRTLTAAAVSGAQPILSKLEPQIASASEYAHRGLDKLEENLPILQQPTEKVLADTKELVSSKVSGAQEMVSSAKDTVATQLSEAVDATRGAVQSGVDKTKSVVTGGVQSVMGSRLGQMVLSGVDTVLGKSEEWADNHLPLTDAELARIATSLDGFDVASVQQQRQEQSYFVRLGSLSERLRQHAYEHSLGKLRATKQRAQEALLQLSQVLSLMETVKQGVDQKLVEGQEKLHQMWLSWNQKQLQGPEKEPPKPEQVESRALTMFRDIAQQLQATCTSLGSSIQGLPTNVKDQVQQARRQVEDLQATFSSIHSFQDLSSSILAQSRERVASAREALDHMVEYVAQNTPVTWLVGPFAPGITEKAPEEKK

[20] = target: T4, Perilipin-3 (Homo sapiens); experiment: Binding affinity to PLIN3 at C39 residue in human MDA-MB-231 cells at 1 uM incubated for 3 hrs in presence of IAA by proteome-wide scale isoTOP ABPP method; format: cell-based; how it was run: as §2
[21] = species on record: Homo sapiens; experiment: Binding affinity to human Keap1 BTB domain C151A mutant (48 to 213 residues) extracted from Escherichia coli BL21(DE3)-R3-pRARE2 cells assessed as adduct formation by intact mass spectrometry
[22] = target: Kelch-like ECH-associated protein 1 (Homo sapiens) (UniProt Q14145); experiment: Binding affinity to human Keap1 BTB domain (48 to 213 residues) extracted from Escherichia coli BL21(DE3)-R3-pRARE2 cells assessed as adduct formation by intact mass spectrometry
[23] = tested on: Mus musculus; experiment: Induction of NQO1 mRNA expression in Nrf2-/- mouse kidney at 100 mg/kg measured after 24 hrs; format: functional, organism-based
[24] = tested on: Fibroblast; experiment: Effect on ARE signal response in Nrf2 knockout mouse embryonic fibroblast cells; format: functional, cell-based
[25] = tested on: Mus musculus; experiment: Induction of NQO1 mRNA expression in C57BI6 mouse kidney at 100 mg/kg measured after 24 hrs; format: functional, organism-based

Kelch-like ECH-associated protein 1 (Homo sapiens), sequence (Q14145 whole entry, the tested form may be a part): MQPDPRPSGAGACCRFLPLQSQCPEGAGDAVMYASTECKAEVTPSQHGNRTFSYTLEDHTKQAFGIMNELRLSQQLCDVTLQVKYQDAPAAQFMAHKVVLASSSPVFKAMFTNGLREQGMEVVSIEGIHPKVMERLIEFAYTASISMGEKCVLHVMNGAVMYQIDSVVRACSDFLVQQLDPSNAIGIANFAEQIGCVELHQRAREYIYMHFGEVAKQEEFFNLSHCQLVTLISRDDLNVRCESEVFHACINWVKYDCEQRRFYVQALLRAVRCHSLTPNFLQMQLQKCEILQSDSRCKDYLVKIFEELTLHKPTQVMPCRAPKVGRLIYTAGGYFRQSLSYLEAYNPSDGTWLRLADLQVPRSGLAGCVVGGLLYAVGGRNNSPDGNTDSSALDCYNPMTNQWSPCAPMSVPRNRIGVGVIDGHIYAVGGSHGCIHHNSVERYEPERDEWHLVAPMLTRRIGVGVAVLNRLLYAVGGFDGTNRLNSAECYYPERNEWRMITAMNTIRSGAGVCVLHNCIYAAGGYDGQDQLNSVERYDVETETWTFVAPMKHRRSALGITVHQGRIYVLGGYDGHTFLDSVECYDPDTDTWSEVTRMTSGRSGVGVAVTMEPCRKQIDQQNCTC
T1 sequence (Q16236 whole entry): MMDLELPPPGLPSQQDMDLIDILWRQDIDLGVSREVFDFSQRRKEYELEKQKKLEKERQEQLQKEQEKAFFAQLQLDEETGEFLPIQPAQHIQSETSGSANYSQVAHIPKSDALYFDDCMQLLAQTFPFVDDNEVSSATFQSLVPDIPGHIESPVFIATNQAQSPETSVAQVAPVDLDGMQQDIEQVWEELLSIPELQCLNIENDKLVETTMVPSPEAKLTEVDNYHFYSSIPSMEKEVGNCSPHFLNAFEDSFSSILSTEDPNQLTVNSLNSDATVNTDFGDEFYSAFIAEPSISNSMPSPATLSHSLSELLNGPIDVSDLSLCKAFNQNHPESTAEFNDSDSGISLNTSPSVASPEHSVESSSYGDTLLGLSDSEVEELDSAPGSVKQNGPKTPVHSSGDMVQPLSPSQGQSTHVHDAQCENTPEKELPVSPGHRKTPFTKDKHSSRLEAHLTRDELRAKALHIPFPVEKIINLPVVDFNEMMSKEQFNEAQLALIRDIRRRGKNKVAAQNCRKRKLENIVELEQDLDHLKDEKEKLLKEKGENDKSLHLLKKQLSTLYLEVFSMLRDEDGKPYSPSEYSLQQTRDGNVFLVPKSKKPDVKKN
T1 sequence (Q14145 whole entry): as the sequence (Q14145 whole entry, the tested form may be a part) above

Structure (SMILES): CC1(C)CC[C@]2(C(=O)O)CC[C@]3(C)[C@H](C(=O)C=C4[C@@]5(C)C=C(C#N)C(=O)C(C)(C)[C@@H]5CC[C@]43C)[C@@H]2C1
- Activity [1]: inactive
- Activity [2]: Active

Structure (SMILES): CCP1(=O)CCN(c2sc(S(=O)(=O)CC)nc2S(=O)(=O)c2cccc(Cl)c2Cl)CC1
- Papp A→B at 2 h, 10 µM [3]: 3 ×10⁻⁶ cm/s
- EC50 [4]: 527 nM
- CLint scaled at 0.75 h, 0.1 µM [5]: 52 mL/min/kg
- Ratio [6]: 8.7
- CLint scaled at 0.75 h, 0.1 µM [7]: 62 mL/min/kg
- Cmax [8]: 6.39 µM
- CLint scaled at 0.75 h, 0.1 µM [9]: 2.6 mL/min/kg
- Activity [10]: Active
- Activity [11]: Non-toxic
- Activity [12]: 116%
- Activity [13]: Non-toxic
- Activity [14]: inactive
- EC50 [15]: 160 nM
- Activity [16]: 125%
- AUC [17]: 8.5 µM·h

Structure (SMILES): Cc1ccc(S(=O)(=O)c2nc(S(=O)(=O)c3ccccc3)sc2N2CCOCC2)cc1
- EC50 [4]: 270 nM

Structure (SMILES): CCS(=O)(=O)c1nc(S(=O)(=O)c2ccc(-c3cccn(C)c3=O)cc2)c(N2CCN(C)C(=O)C2)s1
- Papp A→B at 2 h, 10 µM [3]: 0.74 ×10⁻⁶ cm/s
- EC50 [4]: 1490 nM
- CLint scaled at 0.75 h, 0.1 µM [5]: 22 mL/min/kg
- Ratio [6]: 46
- CLint scaled at 0.75 h, 0.1 µM [9]: 8.5 mL/min/kg
- EC50 [15]: 516 nM

Structure (SMILES): C=Cc1nc(S(=O)(=O)c2ccccc2Cl)c(N2CCN(C)C(=O)C2)s1
- Activity [18]: Active

Structure (SMILES): CCS(=O)(=O)c1nc(S(=O)(=O)c2ccccc2C#N)c(N2CCN(C)C(=O)C2)s1
- Activity [12]: 209%
- Activity [16]: 299%

Structure (SMILES): CCS(=O)(=O)c1nc(S(=O)(=O)c2ccccc2C#N)c(N2CCN(C)C(=O)[C@H]2C)s1
- Activity [10]: Active
- Activity [12]: 214%
- Activity [14]: inactive
- Activity [16]: 88%

Structure (SMILES): CCS(=O)(=O)c1nc(S(=O)(=O)c2ccccc2Cl)c(N2CC3(CC3)C2)s1
- EC50 [4]: > 32000 nM
- EC50 [15]: ≥ 13000 nM

Structure (SMILES): CCS(=O)(=O)c1nc(S(=O)(=O)c2ccccc2Cl)c(N2CCN(C)C(=O)[C@H]2C)s1
- Activity [19]: Active
- Activity [18]: Active
- Activity [10]: Active
- Activity [14]: inactive
- Activity [16]: 344%
- Activity [20]: Active

Structure (SMILES): CCS(=O)(=O)c1nc(S(=O)(=O)c2ccccc2Cl)c(N2CCP(C)(=O)CC2)s1
- Papp A→B at 2 h, 10 µM [3]: 1.4 ×10⁻⁶ cm/s
- EC50 [4]: 4210 nM
- Ratio [6]: 4.5
- CLint scaled at 0.75 h, 0.1 µM [7]: 5.6 mL/min/kg
- EC50 [15]: 946 nM

Structure (SMILES): CCS(=O)(=O)c1nc(S(=O)(=O)c2ccccc2Cl)c(N2CCN(C)C(=O)C2)s1
- Activity [21]: inactive
- Activity [22]: Active
- Activity [23]: inactive
- Activity [24]: Not active; Compound Selectively Acts Through Keap1-Nrf2 Axis
- Activity [25]: Active
- Activity [12]: 379%
- Activity [16]: 199%

Structure (SMILES): CN1CCN(c2sc(S(=O)(=O)C3CC3)nc2S(=O)(=O)c2ccccc2Cl)CC1=O
- Activity [12]: 164%
- Activity [16]: 149%

Structure (SMILES): Cc1ccc(S(=O)(=O)c2nc(S(=O)(=O)c3ccccc3)sc2N2CCN(C)CC2)cc1
- EC50 [4]: 338 nM
- EC50 [15]: 115 nM

Source: ChEMBL document CHEMBL6092223, “Covalent Inhibitors of KEAP1 with Exquisite Selectivity” (J Med Chem, 2024)
